Measurements: ChEMBL document CHEMBL2311452 (J Med Chem, 2013)

How the values were obtained:
Neuraminidase [1] = target: T1, Neuraminidase (Influenza A virus, UniProt B4URF0); experiment: Inhibition of influenza A virus (A/Guangdong/376/2001(H1N1)) neuraminidase infected in chick embryo using MUNANA as substrate after 1 hr by spectrophotometric analysis
Neuraminidase [2] = target: T1, Neuraminidase; experiment: Inhibition of Influenza A virus (A/Indonesia/5/2005(H5N1)) neuraminidase infected in chick embryo using MUNANA as substrate after 1 hr by spectrophotometric analysis
Neuraminidase [3] = target: T1, Neuraminidase; experiment: Inhibition of Influenza A virus (A/Sydney/5/1997(H3N2)) neuraminidase infected in chick embryo using MUNANA as substrate after 1 hr by spectrophotometric analysis
[4] = Cmax in Sprague-Dawley rat at 10 mg/kg, po; type: ADME, organism-based; design: dose 10 mg/kg, route oral; details: in vivo
Summary of the method: (§1)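 Single 10 mg/kg oral dose given to male Sprague-Dawley rats (~250 g), three per group. Blood was sampled via the retrobulbar vein at 0, 5, 15 and 30 min and at 1, 2, 5, 8 and 24 h. Plasma concentrations were measured by LC/MS/MS, and parameters came from noncompartmental analysis of mean plasma concentrations.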

[5] = Volume of distribution at steady state in Sprague-Dawley rat at 2 mg/kg, iv; type: ADME, organism-based; design: dose 2 mg/kg, route intravenous; details: in vivo, read-out: Vdss
Summary of the method: (§2)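 Male Sprague-Dawley rats (~250 g), three per group, given a single 2 mg/kg intravenous dose. Blood samples were drawn via the retrobulbar vein at 0, 5, 15 and 30 min and at 1, 2, 5, 8 and 24 h. Plasma levels were quantified by LC/MS/MS, and parameters were derived by noncompartmental analysis of mean plasma concentrations.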

[6] = Clearance in Sprague-Dawley rat at 2 mg/kg, iv; type: ADME, organism-based; design: dose 2 mg/kg, route intravenous; details: in vivo; summary of the method: as §2
[7] = Mean residence time in Sprague-Dawley rat at 2 mg/kg, iv; type: ADME, organism-based; design: dose 2 mg/kg, route intravenous; details: in vivo; summary of the method: as §2
[8] = AUC (0 to 8 hrs) in Sprague-Dawley rat at 2 mg/kg, iv; type: ADME, organism-based; design: time < 8 hr, dose 2 mg/kg, route intravenous; details: plasma
Summary of the method: (§3)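 Male Sprague-Dawley rats (~250 g), three per group. One group received 10 mg/kg orally and the other 2 mg/kg intravenously. Blood was drawn from the retrobulbar vein at 0, 5, 15 and 30 min and at 1, 2, 5, 8 and 24 h. Plasma levels were measured by LC/MS/MS, and parameters were calculated by noncompartmental analysis of mean plasma concentrations.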

[9] = Terminal half life in Sprague-Dawley rat at 2 mg/kg, iv; type: ADME, organism-based; design: dose 2 mg/kg, route intravenous; details: in vivo, read-out: beta t1/2 (converted); summary of the method: as §2
[10] = Cmax in Sprague-Dawley rat at 2 mg/kg, iv; type: ADME, organism-based; design: dose 2 mg/kg, route intravenous; details: in vivo; summary of the method: as §2
[11] = Oral bioavailability in Sprague-Dawley rat at 10 mg/kg; type: ADME, organism-based; details: in vivo; summary of the method: as §1
[12] = Mean residence time in Sprague-Dawley rat at 10 mg/kg, po; type: ADME, organism-based; design: dose 10 mg/kg, route oral; details: in vivo; summary of the method: as §1
[13] = AUC (0 to 8 hrs) in Sprague-Dawley rat at 10 mg/kg, po; type: ADME, organism-based; design: time < 8 hr, dose 10 mg/kg, route oral; details: plasma; summary of the method: as §3
[14] = Terminal half life in Sprague-Dawley rat at 10 mg/kg, po; type: ADME, organism-based; design: dose 10 mg/kg, route oral; details: in vivo, read-out: beta t1/2 (converted)
Summary of the method: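 Single 10 mg/kg oral dose given to male Sprague-Dawley rats (~250 g), three per group. Plasma concentrations were measured by LC/MS/MS, and parameters came from noncompartmental analysis of mean plasma concentrations.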

[15] = Tmax in Sprague-Dawley rat at 10 mg/kg, po; type: ADME, organism-based; design: dose 10 mg/kg, route oral; details: in vivo; summary of the method: as §1
Neuraminidase [16] = target: T1, Neuraminidase; experiment: Inhibition of Influenza A virus […]/78(H1N1) neuraminidase
Neuraminidase [17] = target: T1, Neuraminidase; experiment: Inhibition of Influenza A virus H5N1 neuraminidase
Neuraminidase [18] = target: T1, Neuraminidase; experiment: Inhibition of Influenza A virus Mississippi/1/85(H3N2) neuraminidase
[19] = target: Neuraminidase (Influenza A virus) (UniProt B4URF0); experiment: Inhibition of influenza A virus (A/Guangdong/376/2001(H1N1)) neuraminidase infected in chick embryo using MUNANA as substrate at 1 uM after 1 hr by spectrophotometric analysis
Neuraminidase (Influenza A virus), sequence (B4URF0 as listed by the source): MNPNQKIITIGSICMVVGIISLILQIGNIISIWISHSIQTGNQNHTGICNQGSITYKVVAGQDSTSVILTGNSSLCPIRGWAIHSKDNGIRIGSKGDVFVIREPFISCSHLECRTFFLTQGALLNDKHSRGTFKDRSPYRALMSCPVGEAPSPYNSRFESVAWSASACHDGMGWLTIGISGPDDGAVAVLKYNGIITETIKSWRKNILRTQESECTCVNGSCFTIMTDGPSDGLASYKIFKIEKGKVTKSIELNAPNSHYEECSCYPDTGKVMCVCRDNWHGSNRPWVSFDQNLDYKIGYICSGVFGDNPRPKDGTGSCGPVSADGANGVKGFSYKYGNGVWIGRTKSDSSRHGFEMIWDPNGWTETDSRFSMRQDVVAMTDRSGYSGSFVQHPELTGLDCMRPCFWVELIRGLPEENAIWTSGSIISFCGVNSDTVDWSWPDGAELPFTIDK

T1 sequence (B4URF0 whole entry): as the sequence (B4URF0 as listed by the source) above

| Compound | IC50 (Neuraminidase [1]) [µM] | IC50 (Neuraminidase [2]) [µM] | IC50 (Neuraminidase [3]) [µM] | other results |
| --- | --- | --- | --- | --- |
| CC(=O)N[C@H]1[C@H]([C@H](O)[C@H](O)CO)OC(C(=O)N[C@@H](CC(C)C)C(=O)O)=C[C@@H]1N | 159 | 669 | 647 |  |
| CC(=O)N[C@H]1[C@H]([C@H](O)[C@H](O)CO)OC(C(=O)NCc2cccc(F)c2)=C[C@@H]1NC(=N)N | 0.09 | 0.001 | 0.013 | Cmax [4]: 260 nM; Vd [5]: 0.23 L/kg; clearance [6]: 5.83 mL/min/kg; MRT [7]: 0.65 h; AUC(0-t) at 8 h [8]: 5380 ng·h/mL; half-life [9]: 0.69 h; Cmax [10]: 8800 ng/mL; bioavailability [11]: 1.41%; MRT [12]: 6.29 h; AUC(0-t) at 8 h [13]: 378 ng·h/mL; half-life [14]: 2.96 h; Tmax [15]: 1 h |
| CC(=O)N[C@H]1[C@H]([C@H](O)[C@H](O)CO)OC(C(=O)N[C@H](C(=O)O)C(C)C)=C[C@@H]1N | 2.25 | 4.3 | 5.15 |  |
| CC(=O)N[C@H]1[C@H]([C@H](O)[C@H](O)CO)OC(C(=O)N[C@H](C(=O)O)C(C)C)=C[C@@H]1NC(=N)N | 2.14 | 4.19 | 0.107 |  |
| CC(=O)N[C@H]1[C@H]([C@H](O)[C@H](O)CO)OC(C(=O)NCc2ccccc2F)=C[C@@H]1NC(=N)N | 0.24 | 0.26 | 0.89 |  |
| CC(=O)N[C@H]1[C@H]([C@H](O)[C@H](O)CO)OC(C(=O)N2CCOCC2)=C[C@@H]1O | 98.9 | 66.7 | 52.9 |  |
| CC(=O)N[C@H]1[C@H]([C@H](O)[C@H](O)CO)OC(C(=O)N[C@H](C(=O)O)c2ccccc2)=C[C@@H]1O | 60.5 | 74.4 | 60 |  |
| CC(=O)N[C@H]1[C@H]([C@H](O)[C@H](O)CO)OC(C(=O)N2CCC[C@@H](C(=O)O)C2)=C[C@@H]1N | 103 | 162 | 146 |  |
| COc1ccc(CNC(=O)C2=C[C@H](O)[C@@H](NC(C)=O)[C@H]([C@H](O)[C@H](O)CO)O2)cc1 | > 1000 | > 1000 | 858 |  |
| CC(=O)N[C@H]1[C@H]([C@H](O)[C@H](O)CO)OC(C(=O)N[C@@H](C)C(=O)O)=C[C@@H]1NC(=N)N | 0.1 | 0.063 | 0.41 |  |
| CC(=O)N[C@H]1[C@H]([C@H](O)[C@H](O)CO)OC(C(=O)O)=C[C@@H]1O [NEU5AC2EN] |  |  |  | IC50 (Neuraminidase [16]): 240 µM; IC50 (Neuraminidase [17]): 0.012 µM; IC50 (Neuraminidase [18]): 52 µM |
| CC(=O)N[C@H]1[C@H]([C@H](O)[C@H](O)CO)OC(C(=O)NCc2cccc(Cl)c2)=C[C@@H]1NC(=N)N |  |  |  | inhibition [19]: 51% |
| CC(=O)N[C@H]1[C@H]([C@H](O)[C@H](O)CO)OC(C(=O)NCc2ccc(F)cc2)=C[C@@H]1NC(=N)N |  |  |  | inhibition [19]: 54.8% |
